Reference: ChEMBL document CHEMBL4145462, “Nitrogen-containing ecdysteroid derivatives vs. multi-drug resistance in cancer: Preparation and antitumor activity of oximes, oxime ethers and a lactam” (Eur J Med Chem, 2018)

Tests used:
[1] = target: T1, ABCB1 (P-glycoprotein) (Homo sapiens, UniProt P08183); test: Inhibition of human ABCB1 expressed in mouse L5178 cells assessed as increase in rhodamine-123 accumulation at 2 uM after 10 mins by flow cytometric analysis relative to control; type: cell-based; details: mouse L5178 cells expressing human ABCB1, probe rhodamine-123
T1 sequence (P08183 whole entry): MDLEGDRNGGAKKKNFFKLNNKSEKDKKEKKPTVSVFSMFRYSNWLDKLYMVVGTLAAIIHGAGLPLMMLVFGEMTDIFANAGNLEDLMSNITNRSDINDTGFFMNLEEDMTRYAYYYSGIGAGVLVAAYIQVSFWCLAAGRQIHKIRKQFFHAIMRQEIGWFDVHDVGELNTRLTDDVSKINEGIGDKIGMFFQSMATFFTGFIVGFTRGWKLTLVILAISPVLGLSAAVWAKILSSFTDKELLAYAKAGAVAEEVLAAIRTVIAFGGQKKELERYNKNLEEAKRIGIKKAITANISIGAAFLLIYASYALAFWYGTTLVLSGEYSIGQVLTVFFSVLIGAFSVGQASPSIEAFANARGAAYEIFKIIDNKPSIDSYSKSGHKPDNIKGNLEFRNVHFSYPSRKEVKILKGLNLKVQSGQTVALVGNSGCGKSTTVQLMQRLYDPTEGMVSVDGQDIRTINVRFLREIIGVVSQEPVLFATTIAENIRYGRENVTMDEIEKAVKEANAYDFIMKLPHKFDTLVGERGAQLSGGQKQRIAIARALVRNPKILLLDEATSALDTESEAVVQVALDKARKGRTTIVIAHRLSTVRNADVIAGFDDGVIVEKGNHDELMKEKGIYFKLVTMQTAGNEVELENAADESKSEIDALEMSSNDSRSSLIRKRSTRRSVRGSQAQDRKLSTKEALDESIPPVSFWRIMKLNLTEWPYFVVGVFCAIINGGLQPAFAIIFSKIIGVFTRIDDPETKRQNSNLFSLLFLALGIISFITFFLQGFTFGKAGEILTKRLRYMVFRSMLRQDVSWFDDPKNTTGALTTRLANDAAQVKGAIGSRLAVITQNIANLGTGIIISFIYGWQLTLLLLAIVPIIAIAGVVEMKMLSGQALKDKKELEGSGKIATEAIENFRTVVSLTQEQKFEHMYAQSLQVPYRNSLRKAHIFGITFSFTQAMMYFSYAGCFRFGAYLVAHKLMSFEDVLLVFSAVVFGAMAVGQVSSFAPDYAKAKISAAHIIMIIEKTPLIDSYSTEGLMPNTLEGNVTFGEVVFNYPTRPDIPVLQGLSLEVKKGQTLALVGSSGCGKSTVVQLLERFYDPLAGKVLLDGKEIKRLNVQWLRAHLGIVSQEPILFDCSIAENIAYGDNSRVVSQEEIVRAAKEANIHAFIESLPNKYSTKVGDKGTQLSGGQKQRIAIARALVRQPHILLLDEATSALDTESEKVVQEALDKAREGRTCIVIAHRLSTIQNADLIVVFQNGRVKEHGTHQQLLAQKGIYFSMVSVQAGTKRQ
Method in brief: (§1)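 Cells at 2 × 10^6/mL were preincubated 10 min with compound. Rhodamine 123 then added to 5.2 µM final, 20 min at 37 °C. Cells washed twice in PBS, resuspended and read by flow cytometry. Percent inhibition was scaled between MDR-cell accumulation (0%) and parental L5178 accumulation (100%). Controls: 100 nM tariquidar (positive) and 2% DMSO (negative).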

[2] = Cytotoxicity against mouse L5178 cells after 48 hrs by MTT assay; type: functional, cell-based; details: L5178, 48 h
Method in brief: (§2)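 Parental mouse lymphoma L5178 and the MDR line made by pHa MDR1/A retrovirus transfection, selected with 60 µg/L colchicine. Grown in McCoy's 5A with horse serum at 37°C, 5% CO2. 5 x 10^4 cells/well, serial compound dilutions, 48 h. MTT added to 0.5 mg/mL final for 4 h, then 10% SDS in 0.01 M HCl overnight, OD read at 540 and 630 nm. IC50 taken as median cytotoxic activity (Dm) from control lanes of checkerboard plates, n=2.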

[3] = Cytotoxicity against mouse L5178 cells expressing human ABCB1 after 48 hrs by MTT assay; type: functional, cell-based; details: L5178, 48 h; method in brief: as §2
[4] = target: T1, ABCB1 (P-glycoprotein); test: Inhibition of human ABCB1 expressed in mouse L5178 cells assessed as increase in rhodamine-123 accumulation at 20 uM after 10 mins by flow cytometric analysis relative to control; type: cell-based; details: mouse L5178 cells expressing human ABCB1, probe rhodamine-123; method in brief: as §1
[5] = Synergistic cytotoxicity against mouse L5178 cells assessed as combination index at ED90 using 600:1 test compound to doxorubicin ratio after 48 hrs by MTT-based checkerboard microplate method; type: functional
Method in brief: (§3)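 Checkerboard microplate combinations of compound with doxorubicin at constant molar ratios. 5 × 10^4 cells/well in McCoy's 5A, 48 h at 37°C, 5% CO2. MTT added to 0.5 mg/mL final for 4 h, SDS/HCl overnight, OD read at 540 and 630 nm. Combination indices derived per ratio for 50%, 75% and 90% growth inhibition by median-effect analysis.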

[6] = Synergistic cytotoxicity against mouse L5178 cells expressing human ABCB1 assessed as combination index at ED50 using 60:1 test compound to doxorubicin ratio after 48 hrs by MTT-based checkerboard microplate method; type: functional; method in brief: as §3
[7] = Synergistic cytotoxicity against mouse L5178 cells assessed as combination index at ED50 using 600:1 test compound to doxorubicin ratio after 48 hrs by MTT-based checkerboard microplate method; type: functional; method in brief: as §3
[8] = Synergistic cytotoxicity against mouse L5178 cells expressing human ABCB1 assessed as combination index at ED75 using 30:1 test compound to doxorubicin ratio after 48 hrs by MTT-based checkerboard microplate method; type: functional; method in brief: as §3
[9] = Synergistic cytotoxicity against mouse L5178 cells expressing human ABCB1 assessed as combination index at ED75 using 60:1 test compound to doxorubicin ratio after 48 hrs by MTT-based checkerboard microplate method; type: functional; method in brief: as §3
[10] = Synergistic cytotoxicity against mouse L5178 cells expressing human ABCB1 assessed as combination index at ED90 using 60:1 test compound to doxorubicin ratio after 48 hrs by MTT-based checkerboard microplate method; type: functional; method in brief: as §3
[11] = Synergistic cytotoxicity against mouse L5178 cells expressing human ABCB1 assessed as combination index at ED75 using 15:1 test compound to doxorubicin ratio after 48 hrs by MTT-based checkerboard microplate method; type: functional; method in brief: as §3
[12] = Synergistic cytotoxicity against mouse L5178 cells assessed as combination index at ED75 using 600:1 test compound to doxorubicin ratio after 48 hrs by MTT-based checkerboard microplate method; type: functional; method in brief: as §3
[13] = Synergistic cytotoxicity against mouse L5178 cells assessed as combination index at ED50 using 150:1 test compound to doxorubicin ratio after 48 hrs by MTT-based checkerboard microplate method; type: functional; method in brief: as §3
[14] = Synergistic cytotoxicity against mouse L5178 cells assessed as combination index at ED50 using 300:1 test compound to doxorubicin ratio after 48 hrs by MTT-based checkerboard microplate method; type: functional; method in brief: as §3
[15] = Synergistic cytotoxicity against mouse L5178 cells assessed as combination index at ED90 using 300:1 test compound to doxorubicin ratio after 48 hrs by MTT-based checkerboard microplate method; type: functional; method in brief: as §3
[16] = Synergistic cytotoxicity against mouse L5178 cells assessed as combination index at ED75 using 300:1 test compound to doxorubicin ratio after 48 hrs by MTT-based checkerboard microplate method; type: functional; method in brief: as §3
[17] = Synergistic cytotoxicity against mouse L5178 cells assessed as combination index at ED75 using 150:1 test compound to doxorubicin ratio after 48 hrs by MTT-based checkerboard microplate method; type: functional; method in brief: as §3
[18] = Synergistic cytotoxicity against mouse L5178 cells expressing human ABCB1 assessed as combination index at ED50 using 30:1 test compound to doxorubicin ratio after 48 hrs by MTT-based checkerboard microplate method; type: functional; method in brief: as §3
[19] = Synergistic cytotoxicity against mouse L5178 cells expressing human ABCB1 assessed as combination index at ED90 using 30:1 test compound to doxorubicin ratio after 48 hrs by MTT-based checkerboard microplate method; type: functional; method in brief: as §3
[20] = Synergistic cytotoxicity against mouse L5178 cells assessed as combination index at ED90 using 150:1 test compound to doxorubicin ratio after 48 hrs by MTT-based checkerboard microplate method; type: functional; method in brief: as §3
[21] = Synergistic cytotoxicity against mouse L5178 cells expressing human ABCB1 assessed as combination index at ED90 using 15:1 test compound to doxorubicin ratio after 48 hrs by MTT-based checkerboard microplate method; type: functional; method in brief: as §3
[22] = Synergistic cytotoxicity against mouse L5178 cells expressing human ABCB1 assessed as combination index at ED50 using 15:1 test compound to doxorubicin ratio after 48 hrs by MTT-based checkerboard microplate method; type: functional; method in brief: as §3
[23] = system: MDA-MB-231; test: Antiproliferative activity against human MDA-MB-231 cells after 72 hrs by MTT assay; type: functional, cell-based; details: MDA-MB-231, 72 h
Method in brief: (§4)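 Cells grown in MEM with 10% FCS, 1% non-essential amino acids and 1% penicillin-streptomycin. Seeded at 5000 cells/well, exposed to 0.1–30.0 µM compound for 72 h. MTT (5 mg/ml solution) was then added for 4 h, formazan dissolved in DMSO, and absorbance read at 545 nm. Cisplatin served as positive control. IC50 came from sigmoidal dose–response fits (log inhibitor vs normalized response, variable slope).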

[24] = Synergistic cytotoxicity against mouse L5178 cells assessed as combination index at ED90 using 75:1 test compound to doxorubicin ratio after 48 hrs by MTT-based checkerboard microplate method; type: functional; method in brief: as §3
[25] = system: HeLa; test: Antiproliferative activity against human HeLa cells after 72 hrs by MTT assay; type: functional, cell-based; method in brief: as §4
[26] = Synergistic cytotoxicity against mouse L5178 cells assessed as combination index at ED75 using 37.5:1 test compound to doxorubicin ratio after 48 hrs by MTT-based checkerboard microplate method; type: functional; method in brief: as §3
[27] = system: SiHa; test: Antiproliferative activity against human SiHa cells after 72 hrs by MTT assay; type: functional, cell-based; method in brief: as §4
[28] = Synergistic cytotoxicity against mouse L5178 cells assessed as combination index at ED90 using 37.5:1 test compound to doxorubicin ratio after 48 hrs by MTT-based checkerboard microplate method; type: functional; method in brief: as §3
[29] = system: MCF7; test: Antiproliferative activity against human MCF7 cells after 72 hrs by MTT assay; type: functional, cell-based; details: MCF7, 72 h; method in brief: as §4
[30] = Synergistic cytotoxicity against mouse L5178 cells assessed as combination index at ED50 using 75:1 test compound to doxorubicin ratio after 48 hrs by MTT-based checkerboard microplate method; type: functional; method in brief: as §3
[31] = Synergistic cytotoxicity against mouse L5178 cells assessed as combination index at ED50 using 37.5:1 test compound to doxorubicin ratio after 48 hrs by MTT-based checkerboard microplate method; type: functional; method in brief: as §3
[32] = Synergistic cytotoxicity against mouse L5178 cells assessed as combination index at ED75 using 75:1 test compound to doxorubicin ratio after 48 hrs by MTT-based checkerboard microplate method; type: functional; method in brief: as §3

SMILES	inhibition at 10 min, 2 µM [1] [%]	IC50 [2] [µM]	IC50 [3] [µM]	inhibition at 10 min, 20 µM [4] [%]	CI [5]	CI [6]	CI [7]	CI [8]	CI [9]	CI [10]	CI [11]	CI [12]	CI [13]	CI [14]	CI [15]	CI [16]	CI [17]	CI [18]	CI [19]	CI [20]	other results
CC(C)(O)CC[C@H]1OC(C)(C)O[C@]1(C)[C@H]1CC[C@@]2(O)C3=CC(=O)[C@@H]4C[C@H]5OC(C)(C)O[C@H]5C[C@]4(C)[C@H]3CC[C@]12C	2.54	110	97.7	20.9	–	–	–	–	–	–	–	–	–	–	–	–	–	–	–	–	–
CC(C)(O)CC[C@H]1OC(C)(C)O[C@]1(C)[C@H]1CC=C2C3=C/C(=N\O)[C@@H]4C[C@H]5OC(C)(C)O[C@H]5C[C@]4(C)[C@H]3CC[C@@]21C	10.6	20.9	24.6	83	1.13	0.34	1.1	0.19	0.29	0.27	0.16	1.11	0.8	1.18	1.04	1.11	0.79	0.25	0.16	0.78	CI [21]: 0.12; CI [22]: 0.26
C=CCO/N=C1\C=C2[C@H](CC[C@]3(C)[C@@H]([C@@]4(C)OC(C)(C)O[C@@H]4CCC(C)(C)O)CC[C@@]23O)[C@@]2(C)C[C@@H]3OC(C)(C)O[C@@H]3C[C@@H]12	21	31.5	51.9	89.4	1.05	0.24	1.19	0.18	0.26	0.31	0.13	1.08	1.03	1.22	1.11	1.12	0.81	0.17	0.21	0.69	IC50 [23]: 21.4 µM; CI [24]: 1.27; IC50 [25]: 15.6 µM; CI [26]: 1.28; IC50 [27]: 25.5 µM; CI [28]: 0.89; IC50 [29]: 13.6 µM; CI [30]: 1.35; CI [31]: 1.95; CI [32]: 1.27; CI [21]: 0.13; CI [22]: 0.17
CC(C)(O)CC[C@H]1OC(C)(C)O[C@]1(C)[C@H]1CC=C2C3=C/C(=N/O)[C@@H]4C[C@H]5OC(C)(C)O[C@H]5C[C@]4(C)[C@H]3CC[C@@]21C	7.15	34.2	28.4	81.1	0.91	0.42	1.01	0.25	0.34	0.28	0.25	0.94	0.98	1.14	1.25	1.17	0.76	0.32	0.2	0.61	CI [21]: 0.27; CI [22]: 0.98
COc1cccc2c1C(=O)c1c(O)c3c(c(O)c1C2=O)C[C@@](O)(C(=O)CO)C[C@@H]3O[C@H]1C[C@H](N)[C@H](O)[C@H](C)O1 [DOXORUBICIN]	–	0.08	4.49	–	–	–	–	–	–	–	–	–	–	–	–	–	–	–	–	–	–
